The record followed here is ChEMBL document CHEMBL1255441, “Pharmacokinetics of cefotaxime and desacetylcefotaxime in infants during extracorporeal membrane oxygenation” (Antimicrob Agents Chemother, 2010).

Holding throughout (assay type): ADME, organism-based
What all share (design): dose 50 mg/kg, route intravenous

Data set [1] is described as follows: Volume of distribution in infant during extracorporeal membrane oxygenation at 50 mg/kg, iv dosed 2 to 3 times per day as bolus dose. The note with it: human, in vivo. The method, boiled down:
(§1)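 Infants on ECMO (n=37; PNA 0.67–199 days; 2.0–6.2 kg). Cefotaxime given as an IV bolus (≤3 min) into the extracorporeal line after the oxygenator. Dosing: 50 mg/kg b.i.d. for PNA <1 week, 50 mg/kg t.i.d. for 1–4 weeks, 37.5 mg/kg q.i.d. for >4 weeks. Routine venous circuit samples (EDTA), including post-decannulation up to 24 h. Cefotaxime and desacetyl metabolite measured by LC-MS (LOQ 0.2 mg/liter). One-compartment NONMEM population model.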

The nature of data set [2]: Clearance in infant weighing 2 to 6.2 kg weight after extracorporeal membrane oxygenation at 50 mg/kg, iv dosed 2 to 3 times per day as bolus dose. The note with it: human, in vivo. The method, boiled down:
as §1

In data set [3] the test system is Homo sapiens. As to the kind of experiment: Clearance in infant weighing 2 to 6.2 kg weight after extracorporeal membrane oxygenation assessed as desacetylcefotaxime at 50 mg/kg, iv dosed 2 to 3 times per day as bolus dose measured after 72 hrs. The note with it: in vivo. In outline:
as §1

Data set [4] deals with Homo sapiens. As to the kind of experiment: Clearance in infant during extracorporeal membrane oxygenation assessed as desacetylcefotaxime at 50 mg/kg, iv dosed 2 to 3 times per day as bolus dose. The note with it: in vivo. In outline: as §1
Data set [5] can be described thus: Clearance in infant weighing 2 to 6.2 kg weight during extracorporeal membrane oxygenation at 50 mg/kg, iv dosed 2 to 3 times per day as bolus dose. The following applies: human, in vivo. In outline: as §1
The subject of data set [6] is Homo sapiens. As to the kind of experiment: Clearance in infant weighing 2 to 6.2 kg weight assessed as desacetylcefotaxime at 50 mg/kg, iv dosed 2 to 3 times per day as bolus dose. The note with it: in vivo. In outline: as §1
Data set [7] in a line: Clearance in infant weighing 2 to 6.2 kg weight after extracorporeal membrane oxygenation at 50 mg/kg, iv dosed 2 to 3 times per day as bolus dose measured after 72 hrs. The following applies: human, in vivo. The method, boiled down: as §1
Data set [8] is described as follows: Clearance in infant during extracorporeal membrane oxygenation at 50 mg/kg, iv dosed 2 to 3 times per day as bolus dose. The following applies: human, in vivo. In outline: as §1
Data set [9] concerns Homo sapiens. As to the kind of experiment: Volume of distribution in infant during extracorporeal membrane oxygenation assessed as desacetylcefotaxime at 50 mg/kg, iv dosed 2 to 3 times per day as bolus dose. The following applies: in vivo. The method, boiled down: as §1
Data set [10] in a line: Clearance in infant weighing 2 to 6.2 kg weight at 50 mg/kg, iv dosed 2 to 3 times per day as bolus dose. The note with it: human, in vivo. In outline:
as §1

Data set [11] concerns Homo sapiens. As to the kind of experiment: Clearance in infant weighing 2 to 6.2 kg weight after extracorporeal membrane oxygenation assessed as desacetylcefotaxime at 50 mg/kg, iv dosed 2 to 3 times per day as bolus dose. The following applies: in vivo. In outline:
as §1

Data set [12] relates to Homo sapiens. As to the kind of experiment: Elimination half life in infant weighing 2 to 6.2 kg weight during extracorporeal membrane oxygenation assessed as desacetylcefotaxime at 50 mg/kg, iv dosed 2 to 3 times per day as bolus dose. The note with it: in vivo. The method, boiled down:
as §1

A short description of data set [13]: Elimination half life in infant weighing 2 to 6.2 kg weight during extracorporeal membrane oxygenation at 50 mg/kg, iv dosed 2 to 3 times in a day bolus dose. The following applies: human, in vivo, read-out: beta t1/2 (converted). The method, boiled down:
as §1

Broadly, the Vd is the apparent volume that relates the amount in the body to the concentration in plasma or blood. The term clearance denotes a measure of how efficiently the substance is removed, as volume per time. With `CO/N=C(\C(=O)N[C@@H]1C(=O)N2C(C(=O)O)=C(COC(C)=O)CS[C@H]12)c1csc(N)n1` [CEFOTAXIME], the Vd in [1] is 1.82 L; in the data set on Homo sapiens [9], 11 L. The clearance was 3.67 mL/min in data set [2]; 4.33 mL/min in data set [5]; 6.67 mL/min in data set [7]; 6 mL/min in [8]; 5 mL/min in data set [10]. The CL in the data set on Homo sapiens [3] turned out to be 1.38 L/h; in the data set on Homo sapiens [4], 1.46 L/h; in the data set on Homo sapiens [6] it was 1.37 L/h; with Homo sapiens [11] it was 0.18 L/h. The “beta t1/2” value in the data set on Homo sapiens [12] came out at 0.8 h. Besides, the half-life in data set [13] is 1.6 h.
